Experimental data from paper PMC4133170 (Biochimica et biophysica acta, 2014).

Tests used:
[1] = test system: LRP1; experiment: Western blot of LRP1 expression in hCMEC/D3 cells; type: cell-based, human; conditions: 24 h, 100 nM monomeric Aβ40 or 50 nM Aβ42 oligomers, n = 3
Procedure, shortened: (§1)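 hCMEC/D3 cells (1 × 10⁶ per 100 mm dish) grown to 70% confluence, then given 24 h of control media, 100 nM Aβ40 monomer, 50 nM Aβ42 oligomer or both. Lysed in RIPA with protease inhibitors; 25 μg protein on 8% Bis-Tris/MOPS gel, nitrocellulose, 2% BSA block. Overnight primary: LRP1 1:1500, RAGE 1:200, GAPDH 1:3000. HRP secondary 1:5000; bands quantified; three independent blots.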

[2] = test system: RAGE; experiment: Western blot of RAGE expression in hCMEC/D3 cells; type: cell-based, human; conditions: 24 h, 100 nM monomeric Aβ40 or 50 nM Aβ42 oligomers, n = 3
Procedure, shortened: as §1

[3] = test system: hCMEC/D3 cells; experiment: MTT cytotoxicity assay; type: cell-based, human
[4] = test system: LRP1; conditions: in vivo administration of 100 μg over 26 h, FVB wild type mice; cited from earlier work

Substance	reduction of LRP1 expression [1]	alteration in RAGE protein expression [2]	decrease in viability of hCMEC/D3 (MTT) ([3]; 24 h treatment with 250 nM Aβ40 monomer, mean of n = 3 independent experiments)	MTT assay result versus control ([3]; 24 h treatment, Aβ40 monomers at 50 and 100 nM, n = 3)	LRP1 expression in brain tissue [4]
Aβ40 monomer: synthetic Aβ40 peptide (AnaSpec), HFIP film dissolved in media and used immediately	not observed	did not show any significant alterations	14–17%	comparable to control treated cells	–
Aβ42 monomers: human sequence Aβ42 monomers administered in vivo in a cited study	–	–	–	–	significant reduction in LRP1 expression
